Screening results (PubChem BioAssay)
TRPML3 agonist: agonists of human TRPML3 channel | Q8TDD5 | HEK293 TRPML3-YFP, Fluo-8 calcium fluorescence; 100% = the carbachol control signal | activation, % at 3 µM | hit rate 0.29% among 220,000 | AID 1448;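 active means activation above its plate's cutoff, the mean activation of the plate's test wells plus 3 SD, cut at about 12% in these data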
Target sequence (Q8TDD5 whole entry, looked up): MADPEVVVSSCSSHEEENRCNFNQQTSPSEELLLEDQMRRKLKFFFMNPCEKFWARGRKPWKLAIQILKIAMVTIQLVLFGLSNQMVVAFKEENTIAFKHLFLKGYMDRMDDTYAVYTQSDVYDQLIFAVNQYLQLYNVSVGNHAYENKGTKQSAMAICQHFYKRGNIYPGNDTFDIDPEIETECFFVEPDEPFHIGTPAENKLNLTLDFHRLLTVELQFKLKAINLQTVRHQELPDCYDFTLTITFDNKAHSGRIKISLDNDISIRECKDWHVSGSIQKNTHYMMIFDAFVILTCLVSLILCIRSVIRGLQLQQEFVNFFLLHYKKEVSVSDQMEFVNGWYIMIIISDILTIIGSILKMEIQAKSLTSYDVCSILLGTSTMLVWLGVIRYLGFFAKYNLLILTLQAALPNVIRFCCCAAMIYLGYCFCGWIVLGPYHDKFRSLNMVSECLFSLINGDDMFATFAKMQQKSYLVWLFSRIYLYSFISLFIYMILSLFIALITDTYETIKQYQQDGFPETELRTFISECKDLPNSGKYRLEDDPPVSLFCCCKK
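Test system: HEK293 cells stably carrying human TRPML3-YFP; Doses: single dose, 3 µM final nominal compound, 0.3% DMSO final; Schedule: dye loading 1 h 37 °C then 30 min ambient, 125 s read; Technique: Fluo-8 calcium fluorescence; Benchmarks: high control carbachol 87 µM, low control DMSO.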
GPR7 antag: antagonists of human GPR7 (neuropeptides B/W receptor 1); P48145; inhibition, % at 4.4 µM; AID 1861; hit rate 1.1% among 290,000; GPR7-expressing cells, fluorescence antagonist assay; in the data active means inhibition above about 16%, passing the limit was not always enough;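 further: cells stimulated with the agonist NPW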
CRFBP-R2 block: blocks CRF-induced signaling of the CRF-BP/CRF-R2 complex; HEK293 CRF-R2/CRF-BP, CRF-induced calcium fluorescence; inhibition, % at 11.8 µM; AID 588475; hit rate 0.59% among 350,000;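 active means inhibition of the ligand-induced calcium signal above about 50% at the single tested concentration, limit read from the data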
CRFR2-BP ag: CRF-BP/CRF-R2 complex agonism. HEK293 CRF-R2/CRF-BP, calcium dye fluorescence (FLIPR); percent of saturating CRF peptide response. activation, % at 13.2 µM. hit rate 0.46% among 350,000. AID 588473;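 active means activation of at least 50%, plus an integration ratio under a set limit after plate pattern correction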
TRPN1 ag: activates the zebrafish TRPN1 channel; hit rate 0.18% among 220,000; HEK293 zebrafish TRPN1-YFP, Fluo-8 calcium fluorescence; 100% = response to 87 µM carbachol; activation, % at 3 µM; AID 1424;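 active means activation above its plate's cutoff, the mean activation of test wells on that plate plus 3 SD, cut at about 19% in these data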
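System: zebrafish TRPN1-YFP in HEK293 cells / Dosing: 3 µM single point / Timing: dye loading 1 h at 37 °C, then 30 min room temperature / Signal: Fluo-8 calcium fluorescence, excitation 470-495 nm, emission 515-575 nm / Read-out basis: percent activation from peak over basal fluorescence ratio, control-normalized / Control set: high carbachol 87 µM, low DMSO alone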
GPR7 antag conf: human GPR7 antagonism, confirmation assay | shares compounds with GPR7 antag | GPR7-expressing cells, calcium fluorescence antagonist mode | inhibition, % at 4.4 µM | hit rate 52% among 2,400; in the data active means inhibition above about 24%;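 further: stimulated with the GPR7 agonist NPW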
MCHR1 antagonist: counter-screen for GPR7 antagonists: antagonists of human MCHR1; MCHR1-expressing cells, fluorescence antagonist assay; shares compounds with GPR7 antag; hit rate 62% among 2,400; inhibition, % at 4.4 µM; in the data active means inhibition above about 22%
Large screens that a line does not name were inactive (follow-up assays come after a bar, where shown). Most compounds without a hit are left out; they make up all but 2% or so of the library.

COc1ccc(NC(=O)CCN2C(=O)C3CC=CCC3C2=O)cc1S(=O)(=O)N1CCCCC1 (configuration not stated)	none (no result: TRPML3 agonist, GPR7 antag, TRPN1 ag)
Cc1ccccc1N(CC(=O)NC1CCCC1)C(=O)c1oc(C(C)(C)C)cc1C	none
Cc1ccc(NS(=O)(=O)c2c(C)[nH]c(C)c2C(=O)N2CCCCC2)c(Cl)c1	none (no result: TRPML3 agonist, TRPN1 ag)
CC1CN(c2oc(COc3ccc(Cl)cc3Cl)nc2C#N)CC(C)O1 (configuration not stated)	GPR7 antag 40.2 | GPR7 antag conf 23.9 | MCHR1 antagonist 27.7
c1ccc2c3c([nH]c2c1)C1(CCCCC1)NCC3	GPR7 antag 10.8 | GPR7 antag conf inactive | MCHR1 antagonist inactive
O=c1ccc2cc(S(=O)(=O)Nc3ccc(Br)cc3)ccc2o1	GPR7 antag 24 (no result: TRPML3 agonist, TRPN1 ag) | GPR7 antag conf inactive | MCHR1 antagonist 22
Cc1cccc2cc(CN(Cc3ccco3)C(=O)Nc3cccc(C#N)c3)c(Cl)nc12	GPR7 antag 27 | GPR7 antag conf 39 | MCHR1 antagonist 61
Cc1ccc(S(=O)(=O)N(C)c2ccc(N)cc2)cc1	none
COc1ccc(CNC(=O)CN(C)Cc2ccc(C(C)(C)C)cc2)cc1	none (no result: TRPML3 agonist, TRPN1 ag)
O=C(c1cc[n+]([O-])cc1)N1CCc2c([nH]c3ccccc23)C1c1ccccc1Cl (configuration not stated)	GPR7 antag 31 | GPR7 antag conf inactive | MCHR1 antagonist inactive
CC1(C)CCC(=O)N2CC[C@H]3c4cc5ccccc5nc4C[C@@H]1[C@H]32	none (no result: TRPML3 agonist, GPR7 antag, TRPN1 ag)
Cc1nc(C(=O)N2CCc3c([nH]c4ccccc34)C2c2cc(F)ccc2F)cs1 (configuration not stated)	GPR7 antag 22 | GPR7 antag conf inactive | MCHR1 antagonist inactive
O=C(COc1ccc(Cl)cc1Cl)NNC(=S)NC(=O)c1ccco1	none
C[C@@H]1CN([C@H](C)CO)C(=O)CCCn2cc(nn2)CO[C@H]1CN(C)C(=O)Cc1ccccc1	none (no result: TRPML3 agonist, GPR7 antag, TRPN1 ag)
Cc1ccccc1CC1(CO)CCCN(C(=O)c2ccccc2Cl)C1 (configuration not stated)	GPR7 antag 34 | GPR7 antag conf 32 | MCHR1 antagonist inactive
COc1ccc(OCc2nnc(SCC(=O)N3CCCC3)o2)cc1	GPR7 antag 24 (no result: TRPML3 agonist, TRPN1 ag) | GPR7 antag conf inactive | MCHR1 antagonist inactive
CCOC(=O)C1CCCN(C(=O)c2sc3nc(C)nc(N(CC)CC)c3c2C)C1 (configuration not stated)	none
CC(C)(C)c1ccc(OCCOc2ccc(C(C)(C)C)cc2NC=O)c(NC=O)c1	GPR7 antag 19 | GPR7 antag conf 29 | MCHR1 antagonist 72
COc1ccc(CCC(=O)Nc2ccc(C(=O)c3ccncc3)cc2)cc1	none (no result: TRPML3 agonist, TRPN1 ag)
CCCCC(O)(CCCC)C(=O)NN(C(=O)OCC)c1ccccc1	GPR7 antag 32 | GPR7 antag conf 35 | MCHR1 antagonist 27
Cc1cccnc1CN1CCN(Cc2nc(Cc3cccc(F)c3)no2)CC1	none
CCCCOC(=O)Oc1ccc2c(=O)c(Oc3cc(C)cc(C)c3)coc2c1	none
CCCCCCCCC[n+]1cccc2c3ccccc3ccc21	GPR7 antag 75 | GPR7 antag conf 80 | MCHR1 antagonist 80
CCOC(=O)C1(P(=O)(c2ccc(Cl)cc2)c2ccc(Cl)cc2)CCC1	GPR7 antag 25 | GPR7 antag conf inactive | MCHR1 antagonist inactive
Cc1ccc2oc(=O)c(/C=C(\O)CC(C)C)nc2c1	none
Cc1cc(C)nc(N/N=C/c2ccccc2Cl)n1	GPR7 antag 23 | GPR7 antag conf inactive | MCHR1 antagonist inactive
COc1ccc(Cl)c(N2CCN(CCCNC(=O)Nc3ccc(C)cc3)CC2)c1	GPR7 antag 31 | GPR7 antag conf inactive | MCHR1 antagonist 42
Cc1cc(NC(=O)CSCC(=O)Nc2nc3c(C)cccc3s2)no1	none (no result: TRPML3 agonist, GPR7 antag, TRPN1 ag)
COC(=O)NNC(=O)C12CC3CC(CC(C3)C1)C2	none
CC(C)NC(=O)CCc1nc2cccnc2n1-c1ccccc1	GPR7 antag 56 (no result: TRPML3 agonist, TRPN1 ag) | GPR7 antag conf inactive | MCHR1 antagonist inactive
Cc1cccc(N(CC(O)CN2CCCC2)S(=O)(=O)c2ccccc2)c1 (configuration not stated)	none (no result: TRPML3 agonist, TRPN1 ag)
Cc1nc(C(=O)N2CCc3c([nH]c4ccccc34)C2c2ccccn2)cs1 (configuration not stated)	none
CCOC(=O)c1sc(NC(=O)CC(C)c2ccccc2)nc1C (configuration not stated)	GPR7 antag 34 (no result: TRPML3 agonist, TRPN1 ag) | GPR7 antag conf 37 | MCHR1 antagonist 28
Cc1ccc(S(=O)(=O)N2CCOCC2)cc1C(=O)OCC(=O)N(Cc1ccccc1)C(C)C	none (no result: TRPML3 agonist, GPR7 antag, TRPN1 ag)
NC(=Nc1ccccc1)Nc1ccccc1	GPR7 antag 101, CRFR2-BP ag 147 (no result: TRPML3 agonist, TRPN1 ag) | GPR7 antag conf 98 | MCHR1 antagonist 108
O=c1c2ccccc2nc(-c2ccc(Cl)cc2Cl)n1O	none
CCn1nc(C)c(NC(=O)/C=C/c2ccc(OC)c(COc3ccc(Cl)cc3Br)c2)c1C	none
CC1(NC(=O)Cc2ccc(Cl)c(Cl)c2)CCS(=O)(=O)C1 (configuration not stated)	none (no result: TRPML3 agonist, GPR7 antag, TRPN1 ag)
O=[N+]([O-])c1ccc(N2CCN(Cc3cccc([N+](=O)[O-])c3)CC2)cc1	GPR7 antag 37.4 (no result: TRPML3 agonist, TRPN1 ag) | GPR7 antag conf 55.7 | MCHR1 antagonist 63.1
CN(C)c1ccc(C(C(=O)NCc2ccccc2)N(Cc2ccco2)C(=O)c2snc(C(N)=O)c2N)cc1 (configuration not stated)	none (no result: TRPML3 agonist, TRPN1 ag)
CN(C)CCNc1nc2sc3c(c2c(=O)n1CCc1ccccc1)CCCCC3	GPR7 antag 26 | GPR7 antag conf 43 | MCHR1 antagonist 57
COc1cc(/C=C2/C(=N)N3C(SC)=NSC3=NC2=O)ccc1OC(=O)c1ccco1	none (no result: TRPML3 agonist, TRPN1 ag)
CS(=O)c1nc(-c2ccc(Br)cc2)cc(-c2ccccc2)c1C#N (configuration not stated)	GPR7 antag 53.9 | GPR7 antag conf 97.3 | MCHR1 antagonist 100.9
CCOC(=O)N(NC(=O)C(O)(c1ccccc1)c1ccccc1)c1ccccc1	GPR7 antag 31 | GPR7 antag conf inactive | MCHR1 antagonist 28
